In ChEMBL document CHEMBL4613273, “Discovery of Aryl Formyl Piperidine Derivatives as Potent, Reversible, and Selective Monoacylglycerol Lipase Inhibitors” (J Med Chem, 2020):
Calls of active or inactive are those of the source. No cut-off for these calls is given here.

Experiments:
[1] = Bioavailability (0 to t) in Sprague-Dawley rat plasma at 10 mg/kg, ig measured over 1 to 300 mins post dose by LC-MS/MS analysis; assay type: ADME, organism-based; conditions: po
[2] = Half life in Sprague-Dawley rat plasma at 10 mg/kg, ig measured over 1 to 300 mins post dose by LC-MS/MS analysis; assay type: ADME, organism-based; conditions: po
[3] = target: T1, Monoglyceride lipase (Homo sapiens) (UniProt Q99685); experiment: Reversible inhibition of human recombinant MAGL pre-incubated for up to 60 mins before MAGL substrate addition and further incubated for 10 mins
T1 sequence (whole entry): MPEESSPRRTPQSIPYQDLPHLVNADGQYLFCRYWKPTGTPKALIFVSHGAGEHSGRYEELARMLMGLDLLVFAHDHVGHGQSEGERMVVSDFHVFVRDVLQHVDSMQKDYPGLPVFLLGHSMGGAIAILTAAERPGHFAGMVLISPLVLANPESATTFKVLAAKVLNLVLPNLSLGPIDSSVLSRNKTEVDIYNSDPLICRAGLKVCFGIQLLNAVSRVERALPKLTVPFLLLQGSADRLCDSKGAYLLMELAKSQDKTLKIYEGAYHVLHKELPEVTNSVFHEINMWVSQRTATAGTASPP
In short: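 The inhibitor was preincubated with MAGL for 0, 30 or 60 min before substrate was added to start the reaction. IC50 (nM) was determined at each preincubation time, from 3 independent experiments.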

[4] = Stability in human liver microsomes assessed as parent compound remaining level at 100 uM pre-incubated for 5 mins before NADPH addition and measured after 60 mins by UPLC-MS/MS analysis; assay type: ADME, Microsome; conditions: read-out: Stability
In short: (§1)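 Liver microsomes from human, mouse and rat were incubated with the compound. Remaining parent compound was followed at several time points up to 60 min and expressed as percent remaining.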

Mus musculus [5] = experiment: Antidepressant activity in ICR mouse model of reserpine-induced depression assessed as reduction in eyelid closure at 4 to 16 mg/kg, sc for 6 days followed by reserpine injection 2 hrs after last compound dose and measured after 2 hrs; assay type: functional, organism-based
In short: (§2)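 In mice, depression was induced with reserpine 4 mg/kg, and the compound was given s.c. at 4, 8 or 16 mg/kg. Controls received phosphate buffer alone. Awakening, finger contact, fear, head touch, autonomous movement, straight and eyelid closure were scored. Data are mean ± SD of 3 independent experiments.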

Monoglyceride lipase [6] = target: T2, Monoglyceride lipase (Homo sapiens, UniProt Q99685); experiment: Competitive inhibition of human recombinant MAGL at 31.25 nM to 125 nM pre-incubated for 5 mins before MAGL substrate addition and further incubated for 10 mins
T2 sequence (Q99685 whole entry): T1 sequence (whole entry)
In short: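 Mode of inhibition was assessed from Michaelis–Menten kinetics run at several inhibitor concentrations. Enzyme activity was plotted against substrate concentration and fitted to a mixed-model inhibition (competitive, uncompetitive and noncompetitive terms), giving Vmax, Km and α.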

[7] = Tmax in Sprague-Dawley rat plasma at 10 mg/kg, ig measured over 1 to 300 mins post dose by LC-MS/MS analysis; assay type: ADME, organism-based; conditions: po
Monoglyceride lipase [8] = target: T2, Monoglyceride lipase; experiment: Inhibition of human recombinant MAGL pre-incubated for 5 mins before MAGL substrate addition and further incubated for 10 mins
[9] = target: T3, Fatty-acid amide hydrolase 1 (Homo sapiens, UniProt O00519); experiment: Inhibition of human recombinant FAAH pre-incubated for 5 mins before substrate addition and further incubated for 30 mins by fluorescence assay
T3 sequence (O00519 whole entry): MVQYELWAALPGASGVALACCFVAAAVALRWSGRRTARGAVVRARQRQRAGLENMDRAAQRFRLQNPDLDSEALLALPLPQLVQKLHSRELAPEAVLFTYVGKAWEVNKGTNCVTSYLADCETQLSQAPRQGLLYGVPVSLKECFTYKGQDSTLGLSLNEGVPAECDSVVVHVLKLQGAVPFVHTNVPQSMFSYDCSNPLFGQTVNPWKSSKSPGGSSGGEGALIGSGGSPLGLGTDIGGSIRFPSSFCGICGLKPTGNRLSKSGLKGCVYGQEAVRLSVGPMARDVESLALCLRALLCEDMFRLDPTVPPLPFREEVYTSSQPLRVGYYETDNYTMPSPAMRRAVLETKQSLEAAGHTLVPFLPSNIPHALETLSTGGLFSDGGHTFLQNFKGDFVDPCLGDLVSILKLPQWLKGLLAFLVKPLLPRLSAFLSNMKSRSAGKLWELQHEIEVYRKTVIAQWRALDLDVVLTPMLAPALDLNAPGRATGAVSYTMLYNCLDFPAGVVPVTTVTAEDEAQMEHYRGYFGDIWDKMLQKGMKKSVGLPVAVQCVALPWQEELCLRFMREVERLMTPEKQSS

Mus musculus [10] = experiment: Antidepressant activity in ICR mouse model of reserpine-induced depression assessed as reduction in autonomous movement at 4 to 16 mg/kg, sc for 6 days followed by reserpine injection 2 hrs after last compound dose and measured after 2 hrs; assay type: functional, organism-based; in short: as §2
[11] = target: T1, Monoglyceride lipase (Homo sapiens); experiment: Reversible inhibition of human recombinant MAGL at 1 uM pre-incubated for 5 mins before MAGL substrate 4-NPA addition followed by 10 fold dilution and measured after 10 mins
In short: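 Human MAGL was preincubated with 1 μM inhibitor and then diluted 10-fold to a final 0.1 μM. Percent inhibition after dilution was compared with direct 1 μM and 0.1 μM samples to judge reversibility.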

[12] = AUC (0 to infinity) in Sprague-Dawley rat plasma at 10 mg/kg, iv measured over 1 to 300 mins post dose by LC-MS/MS analysis; assay type: ADME, organism-based; set-up: dose 10 mg/kg, time infinity, route intravenous; conditions: in vivo
[13] = AUC (0 to t) in Sprague-Dawley rat plasma at 10 mg/kg, ig measured over 1 to 300 mins post dose by LC-MS/MS analysis; assay type: ADME, organism-based; conditions: in vivo, po
[14] = Stability in rat liver microsomes assessed as parent compound remaining level at 100 uM pre-incubated for 5 mins before NADPH addition and measured after 60 mins by UPLC-MS/MS analysis; assay type: ADME, Microsome; conditions: read-out: Stability; in short: as §1
[15] = Stability in mouse liver microsomes assessed as parent compound remaining level at 100 uM pre-incubated for 5 mins before NADPH addition and measured after 60 mins by UPLC-MS/MS analysis; assay type: ADME, Microsome; conditions: read-out: Stability; in short: as §1
Cannabinoid receptor 1 = Cannabinoid receptor 1 (Homo sapiens, UniProt P21554); experiment: Inhibition of CB1 receptor (unknown origin) expressed in Flpin-CHO cells at 10 uM incubated for 10 mins by Eu-cAMP tracer based cAMP accumulation assay relative to control
Cannabinoid receptor 1, sequence (P21554 whole entry): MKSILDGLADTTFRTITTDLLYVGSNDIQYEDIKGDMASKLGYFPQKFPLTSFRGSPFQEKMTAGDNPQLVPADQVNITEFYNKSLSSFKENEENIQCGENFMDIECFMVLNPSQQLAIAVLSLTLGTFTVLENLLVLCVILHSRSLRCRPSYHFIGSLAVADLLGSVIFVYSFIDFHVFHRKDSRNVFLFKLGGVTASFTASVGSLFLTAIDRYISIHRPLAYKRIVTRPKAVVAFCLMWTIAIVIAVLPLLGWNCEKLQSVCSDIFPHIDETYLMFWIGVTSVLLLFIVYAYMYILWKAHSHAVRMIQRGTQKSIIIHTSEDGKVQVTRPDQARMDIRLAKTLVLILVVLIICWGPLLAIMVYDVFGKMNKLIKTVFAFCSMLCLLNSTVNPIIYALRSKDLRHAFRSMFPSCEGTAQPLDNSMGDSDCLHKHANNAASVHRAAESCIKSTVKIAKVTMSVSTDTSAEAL

[16] = AUC (0 to infinity) in Sprague-Dawley rat plasma at 10 mg/kg, ig measured over 1 to 300 mins post dose by LC-MS/MS analysis; assay type: ADME, organism-based; set-up: dose 10 mg/kg, route […], time infinity; conditions: in vivo, po

## O=C(Nc1cccc(Cl)c1)C1CCN(C(=O)c2ccc3ccccc3c2)CC1
[1]
  bioavailability: 12.2%
[2]
  half-life: 4.96 h
[3]
  inhibition: Active
[4]
  remaining at 1 h, 100 µM: 88.5%
Mus musculus [5]
  Activity: Active
Monoglyceride lipase [6]
  Ki: 13.4 nM
[7]
  Tmax: 0.567 h
Monoglyceride lipase [8]
  IC50: 14.7 nM
[9]
  IC50: > 100000 nM
Mus musculus [10]
  Activity: Active
[11]
  inhibition: Active
[12]
  AUC: 82362.19 µg·min/L
[13]
  AUCt: 9913.54 µg·min/L
[14]
  remaining at 1 h, 100 µM: 17.3%
[15]
  remaining at 1 h, 100 µM: 57.9%
Cannabinoid receptor 1
  inhibition: 29.7%
[16]
  AUC: 17791.86 µg·min/L
